One may read the Ki as a measure of affinity in units of concentration, obtained from inhibition or displacement.

In ChEMBL document CHEMBL3045880, “Design and syntheses of novel N-(benzothiazol-5-yl)-4,5,6,7-tetrahydro-1H-isoindole-1,3(2H)-dione and N-(benzothiazol-5-yl)isoindoline-1,3-dione as potent protoporphyrinogen oxidase inhibitors” (J Agric Food Chem, 2011) one finds inhibition of growth and Ki data, which are given here for two compounds.

For experiment [1], the system named is Amaranthus retroflexus. Briefly: Herbicidal activity against Amaranthus retroflexus assessed as growth inhibition at 37.5 g/ha postemergence treatment measured after 15 days by Greenhouse test. The format is functional. The following applies: post-emergence, 360 h, read-out: GI. The procedure, abridged: (§1)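 Postemergence greenhouse pot test. About 20 seeds per pot, sown 1-3 cm deep in clay soil (pH 6.5, 1.6% organic matter). Plants grown at 15-30 °C and 50% relative humidity. Compounds were made up as 100 g/L emulsifiable concentrates in DMF with Tween-80, then diluted in water. Dicots were sprayed at the 2-leaf stage and monocots at the 1-leaf stage. Controls were untreated and solvent-treated. Injury was scored visually after 15 days, three replicates per treatment.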

For experiment [2], the system named is Abutilon theophrasti. As to the kind of experiment: Herbicidal activity against Abutilon theophrasti (velvetleaf) assessed as growth inhibition at 75 g/ha postemergence treatment measured after 15 days by Greenhouse test. The format is functional. The following applies: post-emergence, 360 h, read-out: GI. A digest of the protocol:
as §1

Experiment [3] has as its system Echinochloa crus-galli. Briefly: Herbicidal activity against Echinochloa crus-galli (barnyard grass) assessed as growth inhibition at 150 g/ha postemergence treatment measured after 15 days by Greenhouse test. The format is functional. The following applies: post-emergence, 360 h, read-out: GI. The procedure, abridged: (§2)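 Test compounds were made up as 100 g/L emulsifiable concentrates (DMF solvent, Tween-80 emulsifier) and diluted with water. About 20 seeds were sown 1–3 cm deep in clay soil (pH 6.5, 1.6% organic matter) in 9.5 cm pots, kept at 15–30 °C and 50% RH. Postemergence spray was applied to dicots at the 2-leaf stage and monocots at the 1-leaf stage. Controls were untreated and solvent-treated. Injury was scored visually at 15 days, with three replicates.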

For experiment [4], the system named is Echinochloa crus-galli. As to the kind of experiment: Herbicidal activity against Echinochloa crus-galli (barnyard grass) assessed as growth inhibition at 37.5 g/ha postemergence treatment measured after 15 days by Greenhouse test. The format is functional. The conditions noted are these: post-emergence, 360 h, read-out: GI. The procedure, abridged:
as §1

In experiment [5] the test system is Setaria faberi. As to the kind of experiment: Herbicidal activity against Setaria faberi (Giant Foxtail) assessed as growth inhibition at 75 g/ha postemergence treatment measured after 15 days by Greenhouse test. The format is functional. The conditions noted are these: post-emergence, 360 h, read-out: GI. The procedure, abridged: as §1
In experiment [6] the test system is Brassica juncea. Briefly: Herbicidal activity against Brassica juncea assessed as growth inhibition at 75 g/ha postemergence treatment measured after 15 days by Greenhouse test. The format is functional. The conditions noted are these: post-emergence, 360 h, read-out: GI. A digest of the protocol: as §1
Experiment [7] deals with Echinochloa crus-galli. Briefly: Herbicidal activity against Echinochloa crus-galli (barnyard grass) assessed as growth inhibition at 75 g/ha postemergence treatment measured after 15 days by Greenhouse test. The format is functional. The following applies: post-emergence, 360 h, read-out: GI. The procedure, abridged:
as §1

The test system of experiment [8] is Brassica juncea. As to the kind of experiment: Herbicidal activity against Brassica juncea assessed as growth inhibition at 37.5 g/ha postemergence treatment measured after 15 days by Greenhouse test. The conditions noted are these: post-emergence, 360 h, read-out: GI. The format is functional. The procedure, abridged: as §1
Experiment [9] relates to Amaranthus retroflexus. Briefly: Herbicidal activity against Amaranthus retroflexus assessed as growth inhibition at 75 g/ha postemergence treatment measured after 15 days by Greenhouse test. The format is functional. The conditions noted are these: post-emergence, 360 h, read-out: GI. The procedure, abridged: as §1
Experiment [10] deals with Setaria faberi. As to the kind of experiment: Herbicidal activity against Setaria faberi (Giant Foxtail) assessed as growth inhibition at 37.5 g/ha postemergence treatment measured after 15 days by Greenhouse test. The format is functional. The conditions noted are these: post-emergence, 360 h, read-out: GI. The procedure, abridged: as §1
Experiment [11] has as its system Eclipta prostrata. Briefly: Herbicidal activity against Eclipta prostrata assessed as growth inhibition at 150 g/ha postemergence treatment measured after 15 days by Greenhouse test. The format is functional. The following applies: post-emergence, 360 h, read-out: GI. The procedure, abridged: as §2
Experiment [12] deals with Eclipta prostrata. As to the kind of experiment: Herbicidal activity against Eclipta prostrata assessed as growth inhibition at 37.5 g/ha postemergence treatment measured after 15 days by Greenhouse test. The format is functional. The following applies: post-emergence, 360 h, read-out: GI. A digest of the protocol: as §1
In experiment [13] the target is T1, Protoporphyrinogen oxidase (Homo sapiens) (UniProt P50336).
T1 sequence (whole entry): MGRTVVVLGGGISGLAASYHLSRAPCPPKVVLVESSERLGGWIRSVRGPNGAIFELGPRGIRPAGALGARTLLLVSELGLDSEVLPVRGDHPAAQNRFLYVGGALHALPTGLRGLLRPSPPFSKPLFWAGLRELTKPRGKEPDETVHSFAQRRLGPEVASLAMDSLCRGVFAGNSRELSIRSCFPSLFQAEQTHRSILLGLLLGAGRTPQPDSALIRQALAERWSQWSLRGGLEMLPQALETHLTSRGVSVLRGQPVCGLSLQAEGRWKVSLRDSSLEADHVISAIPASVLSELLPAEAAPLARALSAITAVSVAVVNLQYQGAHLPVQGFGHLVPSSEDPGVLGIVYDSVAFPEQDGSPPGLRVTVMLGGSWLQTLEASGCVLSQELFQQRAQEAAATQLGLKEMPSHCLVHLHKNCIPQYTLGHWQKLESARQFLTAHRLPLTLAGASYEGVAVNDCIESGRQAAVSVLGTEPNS
As to the kind of experiment: Inhibition of Homo sapiens (human) recombinant protoporphyrinogen oxidase by fluorescence detection.

Experiment [14] deals with Eclipta prostrata. As to the kind of experiment: Herbicidal activity against Eclipta prostrata assessed as growth inhibition at 75 g/ha postemergence treatment measured after 15 days by Greenhouse test. The format is functional. The conditions noted are these: post-emergence, 360 h, read-out: GI. The procedure, abridged:
as §1

Experiment [15] relates to Brassica juncea. Briefly: Herbicidal activity against Brassica juncea assessed as growth inhibition at 150 g/ha postemergence treatment measured after 15 days by Greenhouse test. The format is functional. The following applies: post-emergence, 360 h, read-out: GI. A digest of the protocol:
as §2

The test system of experiment [16] is Setaria faberi. As to the kind of experiment: Herbicidal activity against Setaria faberi (Giant Foxtail) assessed as growth inhibition at 150 g/ha postemergence treatment measured after 15 days by Greenhouse test. The format is functional. The conditions noted are these: post-emergence, 360 h, read-out: GI. A digest of the protocol: as §2
Experiment [17] has as its system Amaranthus retroflexus. As to the kind of experiment: Herbicidal activity against Amaranthus retroflexus assessed as growth inhibition at 150 g/ha postemergence treatment measured after 15 days by Greenhouse test. The format is functional. The conditions noted are these: post-emergence, 360 h, read-out: GI. A digest of the protocol: as §2
For experiment [18], the system named is Digitaria sanguinalis. As to the kind of experiment: Herbicidal activity against Digitaria sanguinalis (hairy crabgrass) assessed as growth inhibition at 150 g/ha postemergence treatment measured after 15 days by Greenhouse test. The format is functional. The following applies: post-emergence, 360 h, read-out: GI. The procedure, abridged: as §2
Experiment [19] deals with Abutilon theophrasti. Briefly: Herbicidal activity against Abutilon theophrasti (velvetleaf) assessed as growth inhibition at 37.5 g/ha postemergence treatment measured after 15 days by Greenhouse test. The following applies: post-emergence, 360 h, read-out: GI. The format is functional. A digest of the protocol: as §1
Experiment [20] deals with Abutilon theophrasti. Briefly: Herbicidal activity against Abutilon theophrasti (velvetleaf) assessed as growth inhibition at 150 g/ha postemergence treatment measured after 15 days by Greenhouse test. The following applies: post-emergence, 360 h, read-out: GI. The format is functional. A digest of the protocol: as §2
In experiment [21] the test system is Digitaria sanguinalis. Briefly: Herbicidal activity against Digitaria sanguinalis (hairy crabgrass) assessed as growth inhibition at 75 g/ha postemergence treatment measured after 15 days by Greenhouse test. The format is functional. The conditions noted are these: post-emergence, 360 h, read-out: GI. A digest of the protocol:
as §1

The test system of experiment [22] is Digitaria sanguinalis. Briefly: Herbicidal activity against Digitaria sanguinalis (hairy crabgrass) assessed as growth inhibition at 37.5 g/ha postemergence treatment measured after 15 days by Greenhouse test. The format is functional. The conditions noted are these: post-emergence, 360 h, read-out: GI. The procedure, abridged: as §1

`Cc1nn(-c2cc(NS(C)(=O)=O)c(Cl)cc2Cl)c(=O)n1C(F)F` [SULFENTRAZONE]: the inhibition of growth at 37.5 g/ha in the experiment with Amaranthus retroflexus [1] is 80%; with Echinochloa crus-galli [4], 50%; with Brassica juncea [8] it was 60%; in the experiment with Setaria faberi [10], under 50%; in the experiment with Eclipta prostrata [12] it was 80%; in the experiment with Abutilon theophrasti [19], 80%. For the same compound, the inhibition of growth at 37.5 g/ha in the experiment with Digitaria sanguinalis [22] amounted to 50%. Also, the inhibition of growth at 75 g/ha with Abutilon theophrasti [2] is 80%; with Setaria faberi [5], under 50%; in the experiment with Brassica juncea [6], 80%; in the experiment with Echinochloa crus-galli [7], 50%; with Amaranthus retroflexus [9] it was 80%; with Eclipta prostrata [14] it was 80%. In addition, the inhibition of growth at 75 g/ha in the experiment with Digitaria sanguinalis [21] was 50%. The inhibition of growth at 150 g/ha with Echinochloa crus-galli [3] is 60%; in the experiment with Eclipta prostrata [11], 80%; with Brassica juncea [15], 80%; in the experiment with Setaria faberi [16], under 50%; with Amaranthus retroflexus [17], 80%; in the experiment on Digitaria sanguinalis [18] it was 60%. Also, the inhibition of growth at 150 g/ha with Abutilon theophrasti [20] stood at 80%. In addition, the inhibitory constant (Ki) in experiment [13] is 720 nM.
For `COC(=O)CSc1nc2cc(N3C(=O)C4=C(CCCC4)C3=O)c(F)cc2s1`, the inhibition of growth at 37.5 g/ha with Amaranthus retroflexus [1] was 80%; in the experiment on Echinochloa crus-galli [4], under 50%; in the experiment with Brassica juncea [8] it was 50%; with Setaria faberi [10] it was under 50%; in the experiment with Eclipta prostrata [12] it was 80%; in the experiment with Abutilon theophrasti [19], 80%. Also, in the experiment with Digitaria sanguinalis [22], the inhibition of growth at 37.5 g/ha is under 50%. For the same compound, the inhibition of growth at 75 g/ha in the experiment with Abutilon theophrasti [2] is 80%; in the experiment on Setaria faberi [5], under 50%; with Brassica juncea [6] it was 50%; with Echinochloa crus-galli [7], 50%; with Amaranthus retroflexus [9] it was 80%; in the experiment on Eclipta prostrata [14], 80%. For the same compound, in the experiment with Digitaria sanguinalis [21], the inhibition of growth at 75 g/ha was determined as 50%. Moreover, the inhibition of growth at 150 g/ha with Echinochloa crus-galli [3] worked out at 60%; with Eclipta prostrata [11], 80%; in the experiment with Brassica juncea [15], 80%; with Setaria faberi [16], 60%; in the experiment with Amaranthus retroflexus [17], 80%; in the experiment with Digitaria sanguinalis [18], 60%. Besides, the Ki in experiment [13] was 1220 nM.
